Calls of active or inactive are those of the source. The calls are words filed in the database; no cut-off is given here.
How the values were obtained:
HepG2 [1] = test: Increase in glucose consumption in human HepG2 cells assessed as Gx/GDMSO ratio at 5 mM by glucose oxidase assay; format: functional
Summary of the method: (§1)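 HepG2 glucose consumption screen. Test compounds at 25 μM, metformin at 5 mM. Activity expressed as ratio of glucose consumption to DMSO-treated cells (Gx/G_DMSO).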

HepG2 [2] = test: Increase in glucose consumption in human HepG2 cells assessed as Gx/GDMSO ratio at 25 uM by glucose oxidase assay; format: functional; summary of the method: as §1
L6 [3] = test: Increase in glucose consumption in rat L6 cells at 20 uM after 24 hrs by glucose oxidase assay; format: functional, cell-based
Summary of the method: (§2)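 L6 myotubes treated with DMSO, compound or RGZ (20 μM) at the indicated concentrations for 24 h. Culture supernatants assayed for glucose consumption and lactate release; lysed cells assayed for ATP, normalized to protein. Mean ± SD of 3 independent experiments vs DMSO.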

Mus musculus [4] = test: Antidiabetic activity in KK-Ay mouse assessed as reduction in fasting blood glucose level at 5 mg/kg, po for 50 days by glucose oxidase method (reference value: 13.2 +/- 2.06 mM); format: functional; details: time 50 day
Summary of the method: (§3)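 Lipogenic-diet KK-Ay mice given 50 or 100 mg/kg compound or 5 mg/kg rosiglitazone orally for 50 days, C57BL/6J as normal controls. Fasting blood glucose, glycosylated haemoglobin, AGE, insulin, HOMA-IR, cholesterol, LDL-c, TG, serum creatinine and BUN determined. Mean ± SD, 8-9 mice per group.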

Mus musculus [5] = test: Antidiabetic activity in KK-Ay mouse assessed as effect on glycosylated haemoglobin level at 5 mg/kg, po for 50 days by glucose oxidase method (reference value: 8.74 +/- 1.08%); format: functional; details: time 50 day; summary of the method: as §3
Mus musculus [6] = test: Antidiabetic activity in KK-Ay mouse assessed as effect on AGE level at 5 mg/kg, […] by ELISA (Rvb 2.85 +/- 0.92 ug/ml); format: functional
Mus musculus [7] = test: Antidiabetic activity in KK-Ay mouse assessed as effect on insulin level at 5 mg/kg, […] by ELISA (reference value: 226 +/- 15.5 mU/l); format: functional
Mus musculus [8] = test: Antidiabetic activity in KK-Ay mouse assessed as effect on HOMA-IR level at 5 mg/kg, […] by ELISA (reference value: 137 +/- 18.4); format: functional
Mus musculus [9] = test: Antidiabetic activity in KK-Ay mouse assessed as effect on cholesterol level at 5 mg/kg, […] by ELISA (reference value: 7.38 +/- 1.03 mM); format: functional
Mus musculus [10] = test: Antidiabetic activity in KK-Ay mouse assessed as effect on LDL level at 5 mg/kg, […] by ELISA (reference value: 1.11 +/- 0.24 mM); format: functional
Mus musculus [11] = test: Antidiabetic activity in KK-Ay mouse assessed as effect on Triglycerides level at 5 mg/kg, po for 24 hrs by ELISA (reference value: 4.01 +/- 1.83 mM); format: functional
Mus musculus [12] = test: Antidiabetic activity in KK-Ay mouse assessed as effect on serum Creatinine level at 5 mg/kg, po for 24 hrs by ELISA (reference value: 124 +/- 35.1 uM); format: functional
Mus musculus [13] = test: Antidiabetic activity in KK-Ay mouse assessed as effect on BUN level at 5 mg/kg, […] by ELISA (reference value: 12.8 +/- 2.97 mM); format: functional
Mus musculus [14] = test: Anti-diabetic activity in overnight fasted diabetic KK-Ay mouse assessed as increase in insulin responsiveness by measuring blood glucose at 5 mg/kg, po measured after 35 days by insulin tolerance test; format: functional, organism-based; details: time 35.0 day
Summary of the method: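 KK-Ay mice orally treated with 50 or 100 mg/kg compound or 5 mg/kg rosiglitazone, C57BL/6J as normal controls. After 35 days of treatment, oral glucose tolerance test and insulin tolerance test run. Blood glucose plotted against time, AUC calculated. Mean ± SD, 8-9 mice per group.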

[15] = Effect on high fat diet-fed KK-Ay mouse model of obesity and diabetes assessed as food intake at 5 mg/kg, po (reference value: 5.67 +/- 0.55 g/day); format: ADME, organism-based; details: in vivo
Summary of the method: (§4)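 KK-Ay mice on lipogenic diet, with C57BL/6J mice as normal controls, dosed orally at 50 or 100 mg/kg (test) or 5 mg/kg (RGZ). Food intake (g/day), water intake (mL/day) and body weight recorded before and after treatment; body weight gain calculated. Mean±SD, 8-9 mice per group.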

[16] = Effect on high fat diet-fed KK-Ay mouse model of obesity and diabetes assessed as water intake at 5 mg/kg, po (reference value: 21.2 +/- 4.17 ml/day); format: ADME, organism-based; details: in vivo; summary of the method: as §4
[17] = Effect on high fat diet-fed KK-Ay mouse model of obesity and diabetes assessed as total body weight gain at 5 mg/kg, po (reference value: 43.5 +/- 5.24 g); format: ADME, organism-based; details: in vivo; summary of the method: as §4
Mus musculus [18] = test: Anti-diabetic activity in high fat diet-fed KK-Ay mouse model of obesity and diabetes assessed reduction in total protein level in urine at 5 mg/kg, po measured after 24 hrs; format: functional, organism-based
Summary of the method: (§5)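 Before study end, 24-h urine collected from C57BL/6J controls and KK-Ay mice (untreated, oral 50 or 100 mg/kg compound, or 5 mg/kg rosiglitazone). Volume, glucose, total protein and microalbumin measured by kits. Mean ± SD, 8-9 mice per group, vs C57BL/6J or untreated KK-Ay.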

Mus musculus [19] = test: Anti-diabetic activity in high fat diet-fed KK-Ay mouse model of obesity and diabetes assessed as reduction in microalbumin level in urine at 5 mg/kg, po measured after 24 hrs; format: functional, organism-based; summary of the method: as §5
Mus musculus [20] = test: Anti-diabetic activity in high fat diet-fed KK-Ay mouse model of obesity and diabetes assessed as improved pathological changes in kidney at 5 mg/kg, po by hematoxylin and eosin staining based histopathological analysis; format: functional, organism-based
Summary of the method: (§6)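 Mice sacrificed at study end, with KK-Ay given 50 or 100 mg/kg compound or 5 mg/kg rosiglitazone orally and C57BL/6J as normal controls. Kidney and pancreas sections H&E stained, imaged at 200×, pathological changes scored. Mean ± SD of 8-9 mice per group.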

Mus musculus [21] = test: Anti-diabetic activity in high fat diet-fed KK-Ay mouse model of obesity and diabetes assessed as improved pathological changes in pancreas at 5 mg/kg, po by hematoxylin and eosin staining based histopathological analysis; format: functional, organism-based; summary of the method: as §6
HepG2 [22] = test: Induction of glycolysis in human HepG2 cells assessed as reduction in cellular ATP production at 20 uM measured after 24 hrs; format: functional, cell-based
Summary of the method: (§7)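 HepG2 cells treated 24 h at the indicated concentrations; RGZ as reference. Supernatants used for glucose consumption and lactate release; lysed cells used for ATP, normalized to protein content. Mean ± SD of 3 or 4 separate experiments; compared with DMSO.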

HepG2 [23] = test: Increase in glucose consumption in human HepG2 cells at 20 uM measured after 24 hrs; format: functional, cell-based; summary of the method: as §7
L6 [24] = test: Induction of glycolysis in rat L6 cells assessed as reduction in cellular ATP production at 20 uM measured after 24 hrs; format: functional, cell-based; summary of the method: as §2
L6 [25] = test: Increase in glucose consumption in rat L6 cells at 20 uM measured after 24 hrs; format: functional, cell-based; summary of the method: as §2
L6 [26] = test: Induction of glycolysis in rat L6 cells assessed as increase in lactate release at 20 uM measured after 24 hrs
HepG2 [27] = test: Induction of glycolysis in human HepG2 cells assessed as increase in lactate release at 20 uM measured after 24 hrs

For CN(C)C(=N)NC(=N)N [METFORMIN], the Ratio (HepG2 [1]) was 1.53.
In the case of O=S(=O)(c1ccc(C(F)(F)F)cc1)N1C[C@H]2CCCN3CCC[C@@H]([C@H]23)[C@H]1CCCCO, the Ratio (HepG2 [2]) is reported as 1.06.
Work on CCCC[C@@H]1[C@H]2CCCN3CCC[C@H](CN1S(=O)(=O)c1ccccc1C(F)(F)F)[C@@H]23 yielded a Ratio (HepG2 [2]) of 1.26.
With CCCC[C@@H]1[C@H]2CCCN3CCC[C@@H](CN1C(=O)Nc1ccccc1C(F)(F)F)[C@@H]23 the Ratio (HepG2 [2]) was 1.03.
With O=C(O)CCC[C@@H]1[C@H]2CCCN3CCC[C@@H](CN1S(=O)(=O)c1ccc(C(F)(F)F)cc1)[C@@H]23 the Ratio (HepG2 [2]) was 1.03.
For O=C1CCC[C@@H]2[C@H]3CCCN4CCC[C@@H](CN12)[C@@H]34 [MATRINE], the Ratio (HepG2 [2]) was 1.26.
CCCC[C@@H]1[C@H]2CCCN3CCC[C@H](CN1S(=O)(=O)c1ccc(C(F)(F)F)cc1)[C@@H]23 gave a Ratio (HepG2 [2]) of 1.17.
In the case of CC(=O)Nc1nnc(CCC[C@@H]2[C@H]3CCCN4CCC[C@@H](CN2S(=O)(=O)c2cccc(C(F)(F)F)c2)[C@@H]34)s1, the Ratio (HepG2 [2]) is reported as 0.89.
In the case of O=S(=O)(c1cccc(C(F)(F)F)c1)N1C[C@H]2CCCN3CCC[C@@H]([C@H]23)[C@H]1CCCCO, the Ratio (HepG2 [2]) is reported as 1.25.
Compound O=C(O)CCC[C@@H]1[C@H]2CCCN3CCC[C@H](CN1S(=O)(=O)c1cccc(C(F)(F)F)c1)[C@@H]23 has a Ratio (HepG2 [2]) of 1.16.
In the case of CN(CCOc1ccc(CC2SC(=O)NC2=O)cc1)c1ccccn1 (stereo not drawn) [ROSIGLITAZONE], the Activity (L6 [3]) is reported as “Active”, the Activity (Mus musculus [4]) is reported as 7.66 mM and the Activity (Mus musculus [5]) is reported as 6.09%. For the same compound, the Activity (Mus musculus [6]) was 1.27 µg/mL, the Activity (Mus musculus [7]) was 89.3 mU/L and the Activity (Mus musculus [8]) was 30.4. For the same compound, the Activity (Mus musculus [9]) was 8.31 mM, the Activity (Mus musculus [10]) was 1.08 mM and the Activity (Mus musculus [11]) was 1.84 mM. The Activity (Mus musculus [12]) was 51.6 µM, the Activity (Mus musculus [13]) was 12 mM and the Activity (Mus musculus [14]) was “Active”. It also gave an Activity [15] of 4.58 g/day, an Activity [16] of 6.1 mL/day and an Activity [17] of 6.82 g. The Activity (Mus musculus [18]) was “Active”, the Activity (Mus musculus [19]) was “Active” and the Activity (Mus musculus [20]) was “Active”. For the same compound, the Activity (Mus musculus [21]) was “Active”, the Activity (HepG2 [22]) was “Active” and the Activity (HepG2 [23]) was “Active”. For the same compound, the Activity (L6 [24]) was “Dose-Dependent Effect”, the Activity (L6 [25]) was “Active” and the Activity (L6 [26]) was “Active”. For the same compound, the Activity (HepG2 [27]) was “Active”.
With CC[C@@H]1[C@H]2CCCN3CCC[C@@H](CN1S(=O)(=O)c1ccc(C(F)(F)F)cc1)[C@@H]23 the Ratio (HepG2 [2]) was 1.32.
Compound O=C1C=CC[C@@H]2[C@H]3CCCN4CCC[C@@H](CN12)[C@@H]34 [SOPHOCARPINE] has a Ratio (HepG2 [2]) of 1.11.
O=C1CCC[C@@H]2[C@H]3CCCN4CCC[C@H](CN12)[C@@H]34 [SOPHORIDINE] gave a Ratio (HepG2 [2]) of 1.22.
With COC(=O)CCC[C@@H]1[C@H]2CCCN3CCC[C@H](CN1S(=O)(=O)c1ccc(C)cc1)[C@@H]23 the Ratio (HepG2 [2]) was 1.14.
Compound O=C(O)C[C@@H]1[C@H]2CCCN3CCC[C@@H](CN1S(=O)(=O)c1cccc(C(F)(F)F)c1)[C@@H]23 has a Ratio (HepG2 [2]) of 1.06.
Work on O=S(=O)(c1ccc(C(F)(F)F)cc1)N1C[C@@H]2CCCN3CCC[C@@H]([C@H]23)[C@H]1CCCCN=C=S yielded a Ratio (HepG2 [2]) of 1.02.
In the case of CCCC[C@@H]1[C@H]2CCCN3CCC[C@@H](CN1C(=O)Nc1ccc(F)cc1)[C@@H]23, the Ratio (HepG2 [2]) is reported as 1.02.
For CCCC[C@@H]1[C@H]2CCCN3CCC[C@@H](CN1C(=O)Nc1ccccc1C)[C@@H]23, the Ratio (HepG2 [2]) was 1.3.

Source: ChEMBL document CHEMBL4818983, “Structure-activity relationship and hypoglycemic activity of tricyclic matrines with advantage of treating diabetic nephropathy” (Eur J Med Chem, 2020)
